Assay results of several laboratories.
Compare with care: the assays were run in different laboratories.
MINK1: Misshapen-like kinase 1 (MINK1, Homo sapiens, UniProt Q8N4C8)
CD209: CD209 antigen (CD209, Homo sapiens, UniProt Q9NNX6)
SLC22A11: Solute carrier family 22 member 11 (SLC22A11, Homo sapiens, UniProt Q9NSA0)
RIOK1: Serine/threonine-protein kinase RIO1 (RIOK1, Homo sapiens, UniProt Q9BRS2)

The remaining binding of CCCCC(=O)Nc1ccc(-c2ccc3ncn(CCC)c(=O)c3c2)cn1 is reported as 99% (MINK1; binding, competition with immobilised ligand; 0.5 µM).
For COc1c(Nc2cc(C(F)(F)F)cc(C(F)(F)F)c2)c(=O)c1=O, the kinact/KI was 0.916 M⁻¹ s⁻¹ (CD209; cell-free assay, inhibitor; pH 7.4).
The inhibition of Cc1cc(F)cc2c(CCC(=O)N[C@@H]3C(=O)NC[C@H]3O)c(-c3ccc(F)cc3)[nH]c12 is reported as 26% (Alpha-2A adrenergic receptor (ADRA2A, Homo sapiens, UniProt P08913); cell-free assay; 10 µM).
With Cc1cc(O)c(-c2ccc([C@@H](C)CN(C)C)cc2)c2c1[nH]c(=O)c1sccc12 the inhibition was 0.327% (Receptor-interacting serine/threonine-protein kinase 4 (RIPK4, Homo sapiens, UniProt P57078); enzyme activity, inhibitor; 0.1 µM).
The remaining binding of COc1ccc2oc(-c3ccc4nc(N)oc4c3)c/c(=N\c3ccccc3NC(=O)CCN)c2c1 is reported as 106% (Transient receptor potential cation channel subfamily M member 7 (TRPM7, Homo sapiens, UniProt Q96QT4); binding; 1 µM).
With C1=C/COCc2cc(ccc2OCCN2CCCC2)Nc2nccc(n2)-c2cccc(c2)COC/1 the remaining binding was 13% (Tyrosine-protein kinase ABL1 (ABL1, Homo sapiens, UniProt P00519, T315I); binding; 0.1 µM).
With O=C(O)CCc1nc(-c2ccccc2)c(-c2ccccc2)o1 the inhibition was 81.6% (SLC22A11; transporter uptake, inhibitor; 25 µM).
With O=C(ON1C(=O)CCC1=O)c1cc(C(F)(F)F)cc(C(F)(F)F)c1 the kinact/KI was 91.7 M⁻¹ s⁻¹ (CD209; cell-free assay, inhibitor; pH 7.4).
For CCN1/C(=C/C(C)=O)Sc2ccc(F)cc21, the inhibition was 0% (5-hydroxytryptamine receptor 3A (HTR3A, Homo sapiens, UniProt P46098); ligand displacement, radioligand; 10 µM).
C[C@]1(O)CCCN(c2nc(Nc3ccc(S(=O)(=O)N[C@H]4CC[C@H](CN5CCN(c6ccc(C7CCC(=O)NC7=O)cc6F)CC5)CC4)cc3F)ncc2C(F)(F)F)C1 (stereo partly drawn) has a remaining binding of 34% (STE20-like serine/threonine-protein kinase (SLK, Homo sapiens, UniProt Q9H2G2); binding, competition with immobilised ligand; 1 µM).
For CCCc1nc2c(C)cc(-c3nc4ccccc4n3C)cc2n1Cc1ccc(-c2ccccc2C(=O)O)cc1, the inhibition was 90.2% (SLC22A11; transporter uptake, inhibitor; 25 µM).
Cc1cc(S(=O)(=O)N[C@H]2CC[C@H](CN3CCN(c4ccc(C5CCC(=O)NC5=O)cc4F)CC3)CC2)ccc1Nc1ncc(C(F)(F)F)c(N2CCC[C@](C)(O)C2)n1 (stereo partly drawn) gave a remaining binding of 79% (RIOK1; binding, competition with immobilised ligand; 1 µM).
CCCCC1=NC2(CCCC2)C(=O)N1Cc1ccc(-c2ccccc2-c2nnn[nH]2)cc1 gave an inhibition of 50 to 90% (SLC22A11; transporter uptake, inhibitor; 25 µM).
The inhibition of NC/C(=C\F)COc1cccc(Cn2c(=S)[nH]c(=O)c3[nH]cnc32)c1 is reported as 3.14% (Diamine oxidase [copper-containing] (AOC1, Homo sapiens, UniProt P19801); enzyme activity, inhibitor; 200 pM).
For CN(CCOc1ccc(CC2SC(=O)NC2=O)cc1)c1ccccn1 (stereo not drawn), the inhibition was 94.1% (SLC22A11; transporter uptake, inhibitor; 25 µM).
With C#Cc1cc(-c2cc(Nc3nc(N[C@@H](C)c4ccc(F)cn4)ncc3Cl)n[nH]2)ccc1C=O the inhibition was 55.9% (MINK1; enzyme activity, inhibitor; 0.2 µM).
CC(C)=CCCC1(C)C=Cc2c(O)c3c(c(CC=C(C)C)c2O1)OC12C(=CCCC1C(C)(C)O[C@@]2(C/C=C(\C)C(=O)O)C(=O)O)C3=O (stereo partly drawn) has an inhibition of 87.8% (SLC22A11; transporter uptake, inhibitor; 25 µM).
With C[C@]1(O)CCCN(c2nc(Nc3ccc(S(=O)(=O)N[C@H]4CC[C@H](CN5CCN(c6ccc(C7CCC(=O)NC7=O)cc6F)CC5)CC4)cc3Cl)ncc2C(F)(F)F)C1 (stereo partly drawn) the remaining binding was 88% (RIOK1; binding, competition with immobilised ligand; 1 µM).
